These results are taken from ChEMBL document CHEMBL1154696, “Synthesis and antitumor evaluation of analogues of the marine pyrroloiminoquinone tsitsikammamines” (Eur J Med Chem, 2010).

pIC50: −log10 of the molar value. Activity calls are given as the source filed them. The calls are words filed in the database; no cut-off is given here. Bounds are passed on as bounds.

A short description of data set [1]: Cytotoxicity against human U373 cells after 72 hrs by MTT assay. As to conditions: U373 MG. In kind it is functional, cell-based, U-373MG ATCC. In outline: (§1)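 Cells plated at 10,000 to 40,000 cells/mL, depending on cell type, and incubated 24 h before treatment. Growth was read after 72 h culture with or without compound. MTT reduction to formazan by living cells was read by spectrophotometry at 570 nm with a 630 nm reference. IC50 growth inhibitory concentrations were derived. NHDF and Wi38 are normal human fibroblasts.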
For orientation: Tetrazolium assays rely on reduction of a dye to a coloured formazan, in cell work by metabolically active cells.

A further data set concerns PC-3. Nature of the data set: Cytotoxicity against human PC3 cells after 72 hrs by MTT assay. The class given is functional, cell-based. Particulars: PC-3, 72 h. In outline: as §1
The next data set deals with A549. Nature of the data set: Cytotoxicity against human A549 cells after 72 hrs by MTT assay. The class given is functional, cell-based. As to conditions: A549, 72 h. In outline: as §1
The nature of data set [2]: Cytotoxicity against human WI38 cells after 72 hrs by MTT assay. The class given is cell-based. Particulars: wi-38, 72 h. In outline:
as §1

The test system of another data set is U-373MG ATCC. Put plainly: Cytotoxicity against human apoptosis-resistant U373 cells at 5 uM after 2 hrs by computer-assisted phase contrast microscopy. In kind it is functional, cell-based. In outline: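 U373 glioblastoma cells were cultured with or without 5 μM compound. Morphology was followed by quantitative computer-assisted phase-contrast videomicroscopy at 100x and 400x magnification over about 2 h after compound addition, to tell cytotoxic from cytostatic effects.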

The subject of another data set is NHDF. Put plainly: Cytotoxicity against human NHDF cells after 72 hrs by MTT assay. In kind it is cell-based. An outline of the steps:
as §1

As for `COc1ccc(-c2c[nH]c3c2C2=NCCc4cn(S(=O)(=O)c5ccc(C)cc5)c(c42)C3=O)cc1`, the pIC50 in data set [1] was 4.24; in the data set on PC-3, < 4.00; with A549, 4.81.
As to `COc1ccc(-c2c[nH]c3c2C(=O)c2[nH]ccc2C3=O)cc1`, the pIC50 (in data set [1]; in the data set on PC-3; in the data set with A549) was < 4.00 each time.
As to `COc1ccc(-c2c[nH]c3c2C(=O)c2c4c(cn2S(=O)(=O)c2ccc(C)cc2)CCN=C34)cc1`, the pIC50 in data set [1] is 4.38; in the data set on PC-3, < 4.00; in the data set on A549 it was 5.51.
For `COc1ccc(-c2c[nH]c3c2C(=O)c2[nH]cc4c2C3=NCC4)cc1` the same measures were 5.39, 4.25 and 4.42.
`COc1ccc(-c2c[nH]c3c2C(=O)c2c(CCN)cn(S(=O)(=O)c4ccc(C)cc4)c2C3=O)cc1`: the negative logarithm of the IC50 (pIC50) was 5.49 in data set [1], 5.38 with PC-3 and 5.39 in the data set on A549. Further, the Activity result (in data set [2]; in the data set with NHDF) was “Toxic” throughout. Moreover, the result in the data set on U-373MG ATCC was Active.
On to `COc1ccc(C(O)CNC2=CC(=O)c3c(ccn3S(=O)(=O)c3ccc(C)cc3)C2=O)cc1` (stereo unspecified), for which the pIC50 in data set [1] is 4.25; in the data set with PC-3, 4.43; with A549, 4.15.
The matching figures for `COc1ccc(C2CNC3=C2C(=O)c2c4c(cn2S(=O)(=O)c2ccc(C)cc2)CCN=C34)cc1` (stereo unspecified): 4.52, 4.69 and 4.59.
`COc1ccc(-c2c[nH]c3c2C(=O)c2[nH]cc4ccnc-3c24)cc1`: the pIC50 (in data set [1]; with PC-3; in the data set on A549) was < 4.00 throughout.
For the molecule `COc1ccc(-c2c[nH]c3c2C(=O)c2c(ccn2S(=O)(=O)c2ccc(C)cc2)C3=O)cc1`, the negative logarithm of the IC50 (pIC50) in data set [1] was 4.32; in the data set with PC-3 it was 4.32; in the data set with A549, 4.38.
For the molecule `O=C1c2[nH]cc3c2C(=NCC3)c2c(-c3ccc(O)cc3)c[nH]c21` [TSITSIKAMMAMINE A], the pIC50 in data set [1] is 4.74; with PC-3, 4.64; in the data set with A549 it was 4.81.
The matching figures for `COc1ccc(C2CNC3=C2C2=NCCc4cn(S(=O)(=O)c5ccc(C)cc5)c(c42)C3=O)cc1` (stereo unspecified): 4.74, 4.69 and 5.01.
In the case of `COc1ccc(-c2c[nH]c3c2C2=NCCc4c[nH]c(c42)C3=O)cc1`, the negative logarithm of the IC50 (pIC50) (in data set [1]; in the data set on PC-3; with A549) was < 4.00 each time.
`COc1ccc(C2C=NC3=C2C(=O)c2cc[nH]c2C3=O)cc1` (stereo unspecified): the pIC50 in data set [1] was 5.12; with PC-3, < 4.00; in the data set on A549, 5.11.
For `COc1ccc(C2CNC3=C2C(=O)c2c(ccn2S(=O)(=O)c2ccc(C)cc2)C3=O)cc1` (stereo unspecified) the same measures were 4.28, 4.47 and 4.28.
The matching figures for `COc1ccc(C2CNC3=C2C(=O)c2ccn(S(=O)(=O)c4ccc(C)cc4)c2C3=O)cc1` (stereo unspecified): 4.33, 4.43 and 4.45.
Turning to `COc1ccc(-c2c[nH]c3c2C(=O)c2c(c(CCN)cn2S(=O)(=O)c2ccc(C)cc2)C3=O)cc1`, the figures for the pIC50 (in data set [1]; in the data set with PC-3; with A549) were 5.07, 4.50 and 4.95, respectively. Besides, the Activity entry (in data set [2]; with NHDF) was “Non-toxic” each time.
Turning to `O=C1C2=C(N=CC2c2ccc(O)cc2)C(=O)c2[nH]ccc21` (stereo unspecified), the pIC50 (in data set [1]; in the data set on PC-3; with A549) was < 4.00 each time.
Turning to `O=C1c2[nH]cc3c2C(=NCC3)c2[nH]cc(-c3ccc(O)cc3)c21`, the pIC50 is 4.21 in data set [1], 4.20 with PC-3 and 4.45 with A549.
Regarding `COc1ccc(-c2c[nH]c3c2-c2nccc4c[nH]c(c24)C3=O)cc1`, the pIC50 in data set [1] was 4.01; with PC-3 it was 4.05; in the data set with A549, 4.09.
The matching figures for `COc1ccc(-c2c[nH]c3c2C(=O)c2ccn(S(=O)(=O)c4ccc(C)cc4)c2C3=O)cc1`: < 4.00, 4.61 and 4.11.
`O=C1c2cc[nH]c2C(=O)c2c(-c3ccc(O)cc3)c[nH]c21`: the pIC50 is 4.43 in data set [1], < 4.00 in the data set with PC-3 and 4.13 in the data set with A549.
Consider `COc1ccc(C(O)CNC2=CC(=O)c3ccn(S(=O)(=O)c4ccc(C)cc4)c3C2=O)cc1` (stereo unspecified), for which the pIC50 was 4.53 in data set [1], < 4.00 with PC-3 and < 4.00 with A549.

The pIC50 is the negative decadic logarithm of the IC50, by convention in mol/L.
